An excerpt weighted towards active compounds, which were near 4.6% of everything screened.
CHO parental Ca = signal in parental CHO cells, OX1R antagonist counter-screen; parental CHO-K1, ATP-induced calcium, Fluo-8 fluorescence; inhibition, % at 5.6 µM; 330,000 tested, 0.63% active;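 active = inhibition above that plate's mean sample inhibition plus 3 SD, cut at about 26% in these data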
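test system = CHO parental line | reagent = ATP stimulus | measured by = intracellular calcium via Fluo-8 no-wash fluorescent dye | control set = ATP and no-ATP DMSO wells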
GPR7 antag = blocks human GPR7 receptor signaling; 290,000 tested, 1.1% active; GPR7-expressing cells, fluorescence antagonist assay; P48145; inhibition, % at 4.4 µM; AID 1861; in the data active = inhibition above about 16%, passing the limit was not always enough;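 also: cells stimulated with the agonist NPW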
Target sequence (P48145 whole entry, looked up): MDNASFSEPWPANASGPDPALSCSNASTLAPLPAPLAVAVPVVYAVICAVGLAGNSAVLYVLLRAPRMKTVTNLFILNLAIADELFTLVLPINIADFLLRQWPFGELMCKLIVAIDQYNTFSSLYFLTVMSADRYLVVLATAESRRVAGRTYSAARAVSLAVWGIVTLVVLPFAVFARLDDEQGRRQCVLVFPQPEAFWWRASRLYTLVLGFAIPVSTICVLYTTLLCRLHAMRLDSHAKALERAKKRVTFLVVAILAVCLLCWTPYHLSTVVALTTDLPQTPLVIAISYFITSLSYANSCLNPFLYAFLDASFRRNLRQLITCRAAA
TAAR1 ag = agonists of human TAAR1. AID 624467. 360,000 tested, 0.99% active. activation, % at 3 µM. Q96RJ0. CHO RD-HGA16 TAAR1, Fluo-8 calcium fluorescence; vehicle wells 0%, saturating PEA agonist 100%;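 active = activation above the mean activation of all test compounds in the run plus 3 SD, cut at about 38% in these data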
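Benchmarks: low control DMSO, high control PEA (EC100); System: CHO RD-HGA16 cells carrying human TAAR1 plus Gα16; Detection: Fluo-8 fluorescence, 5 s baseline then 140 s kinetic read; Schedule: 17-24 h plating, Fluo-8 75 min 37 °C, 30 min RT; Read-out basis: % activation from peak over basal fluorescence ratio, DMSO-to-PEA scaled.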
TAAR1 antagonist = antagonists of human TAAR1; Q96RJ0; CHO RD-HGA16 TAAR1, Fluo-8 calcium fluorescence, antagonist; inhibition, % at 3 µM; 360,000 tested, 1.5% active;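 active = inhibition above a per-plate cutoff, the mean inhibition of test compounds on that plate plus 3 SD, cut at about 49% in these data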
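Assay system: CHO-derived RD-HGA16 cells stably expressing human TAAR1 plus Gα16. Timing: 140 s kinetic read after compound, 140 s after agonist. Technique: kinetic Fluo-8 calcium fluorescence measurement. Measure: % inhibition of agonist calcium response.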
OX1R antag-1 = blocks the human orexin 1 receptor. O43613. OX1R-expressing cells, FRET antagonist read-out. inhibition, % at 6.6 µM. 330,000 tested, 1.8% active; in the data active = inhibition mostly above about 38%, no sharp cut-off; inactive = mostly below about 40%
Target sequence (O43613 whole entry, looked up): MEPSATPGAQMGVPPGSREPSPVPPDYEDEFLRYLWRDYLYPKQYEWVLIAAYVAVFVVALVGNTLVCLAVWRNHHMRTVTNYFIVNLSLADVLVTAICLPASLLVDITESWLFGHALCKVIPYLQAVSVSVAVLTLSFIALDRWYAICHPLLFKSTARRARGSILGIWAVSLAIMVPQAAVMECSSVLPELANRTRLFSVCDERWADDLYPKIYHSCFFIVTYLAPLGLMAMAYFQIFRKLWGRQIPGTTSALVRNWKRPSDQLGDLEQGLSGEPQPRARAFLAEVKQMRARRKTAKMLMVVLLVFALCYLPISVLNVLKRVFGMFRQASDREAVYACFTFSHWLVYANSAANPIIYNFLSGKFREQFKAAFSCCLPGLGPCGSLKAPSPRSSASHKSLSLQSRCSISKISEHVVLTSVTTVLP
OX1R antag-2 = human HCRTR1 antagonism; O43613; CHO/OX1R cells, Fluo-8 calcium fluorescence, orexin A; inhibition, % at 5 µM; 330,000 tested, 0.43% active; AID 434989;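 active = inhibition above its plate's threshold, mean inhibition of all tested compounds on the plate plus 3 SD, cut at about 37% in these data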
A number is an active result; 0 = inactive; - = no result given.

SMILES | CHO parental Ca | GPR7 antag | TAAR1 ag | TAAR1 antagonist | OX1R antag-1 | OX1R antag-2
CCc1c(C2(O)CCCCC2)[nH]c2cc(C(F)(F)F)ccc12 | 0 | 0 | - | - | 64.3 | 45.2
COc1ccc(-c2nnn(CCC(=O)O)n2)cc1 | 0 | 0 | 0 | 0 | 0 | 0
O=C(Cc1cccs1)NNC(=O)c1ccccc1Cl | 0 | - | 0 | 0 | 0 | 0
COc1ccc(-c2ccc(CNCc3ccccn3)o2)cc1Cl | 0 | 0 | - | - | 0 | 0
Cc1nnc(N/N=C/c2ccc(-c3ccccc3F)o2)n1N | 0 | 0 | 0 | 0 | 57 | 0
N#Cc1c(N)n(-c2ccc(C(=O)O)cc2)c2nc3ccccc3nc12 | 0 | 0 | 0 | 0 | 0 | 0
O=C(Cc1cccs1)NCCSc1c(-c2ccc(Cl)cc2)[nH]c2ccccc12 | 0 | 19 | 0 | 49 | 0 | 0
O=C(O)CNC(=O)c1ccc(Sc2ccccc2)c([N+](=O)[O-])c1 | 0 | 0 | 0 | 0 | 64.0 | 0
CC[C@H](C)[C@@H](C(=O)NCCCCCCCCCCC(=O)N1CCN(C(=O)OC(C)(C)C)CC1)n1cc(CCCCCNC(=O)OC(C)(C)C)nn1 | 42.5 | - | 0 | 60.4 | 0 | 0
CC1=C(C)/C(=N/OC(=O)c2cccc([N+](=O)[O-])c2)C=CC1=O | 0 | 0 | - | - | 73.5 | 0
O=C(CSc1ccc(F)cc1)N1CCC(c2nc3ccccc3s2)CC1 | 0 | 0 | 0 | 52 | 0 | 0
O=C(NCc1ccc(F)cc1)C1CCCN1S(=O)(=O)c1cccc2nsnc12 (stereo unspecified) | 0 | 0 | 0 | 0 | 55 | 0
Cc1cc(C(=O)CSc2nc3ccc(Cl)cc3[nH]2)c(C)n1CC1CCCO1 (stereo unspecified) | 45.4 | 0 | 0 | 0 | 87.8 | 0
CC1Cc2ccccc2N1C(=S)NC(=O)c1ccco1 (stereo unspecified) | 0 | 0 | 0 | 0 | 0 | 0
CC(=O)Nc1cc2nn(-c3ccccc3)nc2cc1C | 0 | 0 | 0 | 0 | 0 | 0
CN(C)CCCNC(=O)C[C@H]1C[C@H](C(=O)N2CCCCC2)[C@@]2(CCc3ccccc3)c3[nH]c4cc(CCC(=O)N(C)C)ccc4c3CCN2C1=O | 0 | - | 0 | 0 | 0 | 0
Cc1ccc(-c2noc(CCC(=O)NCCCN3CCN(c4ccc(F)cc4)CC3)n2)cc1 | 0 | 0 | 0 | 0 | 0 | 0
CCOC(=O)c1cnc(SCC(=O)Nc2cc(OC)ccc2OC)nc1N | 34 | 0 | 0 | 0 | 0 | 0
CC1=C(C(=O)Nc2ccccc2)C2(CCCCC2)C(C(N)=O)C(=S)N1 (stereo unspecified) | 0 | 0 | 0 | 0 | 0 | 0
Cc1[nH][nH]c(=O)c1C(c1ccc(-c2ccc(Cl)c(Cl)c2)o1)c1c(C)[nH][nH]c1=O | 0 | 0 | 0 | 105 | 0 | 0
O=C(CSCc1cccc(Br)c1)N/N=C/c1ccc2c(c1)OCO2 | 0 | 0 | 0 | 0 | 63.2 | 0
Cc1ccc(N/N=C(\C#N)C(=N)N2CCCCC2)cc1 | 0 | 0 | 0 | 0 | 0 | 0
COc1cc(-c2c(C#N)c(N)nc3c2CCCC3)ccc1O | 0 | 0 | 0 | 0 | 0 | 0
CCN1C(=O)C(CC(=O)Nc2ccccc2Cl)N(NC(=O)c2cccc(F)c2)C1=S (stereo unspecified) | 0 | 0 | 0 | 0 | 75 | 0
O=C(CN1C(=O)c2ccc([N+](=O)[O-])cc2C1=O)NC1CCCCCC1 | 0 | - | 0 | 0 | 65 | 0
SMILES | CHO parental Ca | GPR7 antag | TAAR1 ag | TAAR1 antagonist | OX1R antag-1 | OX1R antag-2
C=CCNC(=O)c1ccc(Sc2ccccc2)c([N+](=O)[O-])c1 | 0 | 0 | 0 | 0 | 0 | 0
c1ccc(-c2nc(-c3cccs3)[nH]c2-c2ccccc2)cc1 | 0 | 0 | 0 | 0 | 0 | 0
COc1ccc(NS(=O)(=O)c2ccc(-c3cnc(C4CC4)o3)cc2)cc1OC | 55.3 | 0 | 0 | 0 | 0 | 0
O=C(N/N=C/c1ccc2c(c1)OCO2)c1ccc(COc2cccc3cccnc23)cc1 | 0 | 0 | 0 | 49.4 | 0 | 0
COc1ccc(Cl)cc1NC(=O)CSc1nnc(Cc2ccc(C)cc2)c(=O)[nH]1 | 0 | - | 0 | 0 | 49.8 | 0
CNc1ncnc2c1ncn2[C@H]1CN(CCc2ccccc2)C[C@@H](CO)O1 | - | - | 0 | 0 | - | -
CCOc1ccc(NC(=O)CSc2ncc(-c3ccc(F)cc3)n2Cc2ccco2)cc1 | 0 | 0 | 0 | 0 | 0 | 0
COc1ccccc1-c1cc2nc(NCCc3ccc(S(N)(=O)=O)cc3)ccn2n1 | - | - | 0 | 56 | - | -
Nn1c(-c2ccc(O)cc2)nnc1-c1ccc(O)cc1 | 0 | 0 | 0 | 0 | 0 | 0
C[n+]1c(/C=C/c2ccc(O)cc2)ccc2ccccc21 | 0 | 0 | 0 | 0 | 73 | 0
CCN(CC(=O)Nc1ccccc1C(F)(F)F)C(=O)CN1C(=O)NC(C)(c2ccccc2)C1=O (stereo unspecified) | 0 | - | 0 | 0 | 0 | 0
O=C(Nc1ccc(S(=O)(=O)Nc2ccccc2)cc1)c1ccc(CN2CCOCC2)cc1 | 0 | 50 | 0 | 0 | 0 | 0
O=[N+]([O-])c1cc(C(F)(F)F)ccc1N1CCN(CCO)CC1 | 0 | 0 | 0 | 0 | 0 | 0
CCN(CC)S(=O)(=O)c1ccc(OC(C)C)c(NC(=O)c2c3c(nc4ccccc24)CCN(Cc2ccccc2)C3)c1 | 0 | 0 | 0 | 55 | 0 | 0
O=[N+]([O-])c1ccc2c(OCc3nnc(-c4ccccc4Br)o3)ncnc2c1 | 0 | 0 | 0 | 0 | 49 | 0
Cc1noc(C)c1COc1ccccc1C(=O)N(C)Cc1ccc(C(C)(C)C)cc1 | 0 | - | 0 | 0 | 0 | 47.6
CC1(C)c2[nH]c3ccccc3c2C[C@H]2C(=O)N(CCCCCO)CC(=O)N21 | 0 | 0 | 0 | 0 | 0 | 0
Cc1cc(NC(=O)NCc2ccco2)ccc1NC(=O)NCc1ccco1 | - | - | 0 | 0 | - | -
CCCc1cc(-c2ccc(O)c(OCC)c2)c(C#N)c(N)n1 | 0 | 0 | 0 | 0 | 0 | 0
COc1ccc(/C=C(\C#N)c2n[nH]c(Cn3cncn3)n2)cc1 | 0 | 20.3 | 0 | 0 | 0 | 0
O=C(Cc1ccccc1)Nc1ccccc1Sc1ccccc1 | 0 | 0 | 0 | 0 | 0 | 0
O=S1(=O)N(Cc2ccccc2F)CCCN1Cc1c(F)cccc1Cl | 66 | 0 | 0 | 0 | 0 | 0
COc1ccc(NC(=O)N(C)C[C@H]2Oc3ccc(NC(=O)Nc4ccc(C(F)(F)F)cc4)cc3C(=O)N([C@H](C)CO)C[C@@H]2C)cc1 | 0 | - | 0 | 0 | 0 | 0
CCOc1ccccc1NC(=O)CSc1nnc(-c2ccccc2Cl)n1Cc1ccco1 | 0 | 0 | 0 | 0 | 69 | 0
N#Cc1nc(COc2ccccc2)oc1N1CCCC1 | 0 | 0 | 0 | 0 | 0 | 0
COc1ccc(NC(=O)Cc2csc(NC(=O)Nc3ccccc3OC)n2)cc1 | - | - | 0 | 49 | - | -
Cc1cccc(Nc2nc3c(c(=O)n(C)c(=O)n3C)n2CC(O)CO)c1 (stereo unspecified) | 0 | 0 | 0 | 0 | 0 | 0
CC[C@H](C)[C@@H](C(=O)NCCCCCCCCCCC(=O)N1CCN(C(=O)OC(C)(C)C)CC1)n1cc(CCCCN=C(NC(=O)OC(C)(C)C)NC(=O)OC(C)(C)C)nn1 | 0 | - | - | - | 0 | 0
COc1ccc(CNC(=O)CN2C(=O)c3ccc([N+](=O)[O-])cc3C2=O)cc1 | 0 | 0 | 0 | 0 | 76 | 0
